The values below come from ChEMBL document CHEMBL3102703, “Chemical constituents from Inonotus obliquus and their biological activities” (J Nat Prod, 2014).

A short description of test [1]: Hepatoprotective activity in rat WB-F344 cells assessed as inhibition of D-galactosamine-induced toxicity at 10 uM preincubated for 1 hr followed by D-galactosamine challenge measured after 24 hrs by MTT assay relative to control. In kind it is functional. In a few lines:
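WB-F344 rat liver cells, compounds at 10 μM, D-galactosamine injury. Read-out is optical density. Survival is given as % of untreated normal cells. Inhibition (%) = [(OD sample − OD control)/(OD normal − OD control)] × 100. Bicyclol at 10 μM is the positive control. Data are means ± SD: n = 3 for samples, n = 6 for normal and control wells.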

Test [2] can be described thus: Hepatoprotective activity against D-galactosamine-induced toxicity in rat WB-F344 cells assessed as cell survival at 10 uM preincubated for 1 hr followed by D-galactosamine challenge measured after 24 hrs by MTT assay relative to normal cell. The class given is functional. The following applies: read-out: Survival. In a few lines:
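WB-F344 cells exposed to D-galactosamine, with test agents at 10 μM and bicyclol at 10 μM as positive control. Readout is optical density (OD). Survival is expressed as % of untreated normal cells. Values are means ± SD, n = 3 (n = 6 for normal and model-control groups).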

Test [3] can be described thus: Cytotoxicity against human Bel7402 cells after 4 days by MTT assay. The class given is functional, cell-based. To be noted: Bel-7402, 96 h.
The subject of a further test is KB. The test is described as follows: Cytotoxicity against human KB cells after 4 days by MTT assay. In kind it is functional, cell-based. The following applies: 96 h.
Another test has as its system A549. The test is described as follows: Cytotoxicity against human A549 cells after 4 days by MTT assay. The following applies: A549, 96 h. The class given is functional, cell-based.
The nature of test [4]: Inhibition of tyrosine kinase (unknown origin) by ELISA. Also noted: species or system Homo sapiens.

Regarding `CC(C)=CCC[C@@H](C(=O)O)[C@H]1CC[C@@]2(C)C3=C(CC[C@]12C)[C@@]1(C)CC[C@H](O)C(C)(C)[C@@H]1CC3` [TRAMETENOLIC ACID], the inhibition at 10 µM in test [1] came out at 75%. Further, the viability at 10 µM in test [2] stood at 92%.

For `CC(C)[C@@H](C)CC[C@@H](C)[C@H]1CC[C@H]2C3=CCC4C[C@@H](O)CC[C@]4(C)[C@H]3CC[C@]12C` (stereo partly drawn), in test [1], the inhibition at 10 µM amounted to 37.4%. The viability at 10 µM in test [2] came to 80%.

Consider `CC(C)=CCC[C@@H](C)[C@H]1CC[C@@]2(C)C3=C(CC[C@]12C)[C@@]1(C)CC[C@H](O)C(C)(C)[C@@H]1CC3` [LANOSTEROL], for which, in test [1], the inhibition at 10 µM was found to be 74.8%. The viability at 10 µM in test [2] was found to be 92%.

For `C=C(C)C(=O)CC(O)[C@@H](C)[C@H]1CC[C@@]2(C)C3=C(CC[C@]12C)[C@@]1(C)CC[C@H](O)C(C)(C)[C@@H]1CC3` (stereo partly drawn), the IC50 in test [3] was above 10 µM; in the test with KB it was 9.9 µM; in the test with A549, above 10 µM.

Take `COc1cc(C(=O)O)ccc1O` [VANILLIC ACID]: the inhibition at 10 µM in test [1] came to 56.5%. Further, the viability at 10 µM in test [2] was 86%.

In the case of `CC[C@H](CC[C@@H](C)[C@H]1CC[C@H]2[C@@H]3CCC4=C[C@@H](O)CC[C@]4(C)[C@H]3CC[C@]12C)C(C)C` [LAWSARITOL], in test [1], the inhibition at 10 µM was found to be 40.6%. Moreover, the viability at 10 µM in test [2] is 81%.

Regarding `CC(C)c1ccc2c(c1)C(=O)C[C@H]1C(C)(C)CCC[C@@]21C(=O)O`, the inhibition at 10 µM in test [1] amounted to 34.4%. In addition, the viability at 10 µM in test [2] stood at 79%.

As for `CC(C)=CC[C@@H](O)[C@@H](C)[C@H]1CC[C@@]2(C)C3=C(CC[C@]12C)[C@@]1(C)CC[C@H](O)C(C)(C)[C@@H]1CC3` [INOTODIOL], the inhibition at 10 µM in test [1] was 56.3%. Besides, the viability at 10 µM in test [2] amounted to 86%.

Turning to `CC(C)=C(C)[C@@H]1C[C@H]([C@H]2CC[C@@]3(C)C4=C(CC[C@]23C)[C@@]2(C)CC[C@H](O)C(C)(C)[C@@H]2CC4)C(=O)O1`, the inhibition at 10 µM in test [1] was determined as 71.9%. For the same compound, the viability at 10 µM in test [2] was found to be 91%.

For the compound `O=c1[nH]cc(F)c(=O)[nH]1` [FLUOROURACIL], the IC50 came to 5.5 µM in test [3] and 8.1 µM in the test on KB.

As to `CC(=O)/C=C/c1ccc(O)c(O)c1`, the IC50 in test [3] was 4.7 µM; with KB it was above 10 µM; in the test on A549, above 10 µM.

As to `O=Cc1ccc(O)c(O)c1` [PROTOCATECHUALDEHYDE], the IC50 in test [4] is 7.7 µM; in test [3], 3.7 µM; in the test with KB, above 10 µM; in the test with A549 it was 3.1 µM.

Consider `COC(=O)c1cc(OC)c2c(c1-c1c(CO)cc(OC)c3c1OCO3)OCO2` [BICYCLOL], for which the viability at 10 µM in test [2] amounted to 80%.

With `CC(C)=CCC(O)[C@@H](C)[C@H]1CC[C@@]2(C)C3=C(C(=O)C[C@]12C)[C@@]1(C)CC[C@H](O)C(C)(C)[C@@H]1CC3` (stereo partly drawn), in test [1], the inhibition at 10 µM was determined as 81.2%. For the same compound, the viability at 10 µM in test [2] amounted to 94%.

As to `CC(C)[C@@H](C)/C=C/[C@@H](C)[C@H]1CC[C@H]2C3=CC[C@H]4C[C@@H](O)CC[C@]4(C)[C@H]3CC[C@]12C`, the inhibition at 10 µM in test [1] was determined as 43.8%. The viability at 10 µM in test [2] turned out to be 82%.
